Assay [1] deals with Carbonic anhydrase 1 (Homo sapiens) (UniProt P00915). As to the kind of experiment: Activation of recombinant human carbonic anhydrase 1 incubated for 15 mins prior to testing by stopped flow CO2 hydrase assay. In outline: (§1)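 CO2 hydration followed 5–10 s in stopped-flow instrument; phenol red 0.2 mM read at 557 nm; 10 mM HEPES pH 7.4, 0.1 M NaClO4 for ionic strength; saturated CO2 solutions in water at 25°C as substrate. Activator stocks 10 mM in assay buffer, diluted down to 0.01 nM; enzyme and activator preincubated 15 min at room temperature. Activation constant from competitive steady-state equation.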

The target of assay [2] is Carbonic anhydrase 2 (Homo sapiens) (UniProt P00918). As to the kind of experiment: Activation of recombinant human carbonic anhydrase 2 incubated for 15 mins prior to testing by stopped flow CO2 hydrase assay. The method in brief:
as §1

Chain of Carbonic anhydrase 1 (Homo sapiens) (P00915 2-261 limits assumed): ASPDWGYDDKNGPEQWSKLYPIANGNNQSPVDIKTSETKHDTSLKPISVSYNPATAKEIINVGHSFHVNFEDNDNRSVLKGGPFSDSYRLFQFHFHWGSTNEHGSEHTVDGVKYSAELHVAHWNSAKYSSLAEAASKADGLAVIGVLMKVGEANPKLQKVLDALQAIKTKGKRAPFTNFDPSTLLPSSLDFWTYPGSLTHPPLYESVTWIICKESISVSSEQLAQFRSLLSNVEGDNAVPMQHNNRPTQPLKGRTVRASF

In the case of `CCCCNC(=O)n1cnc(N)n1`, the KA was found to be 6.1 nM in assay [1] and 1.7 nM in assay [2].

Consider `O=C(O)c1ncn(C(=O)NCCCCCCNC(=O)n2cnc(C(=O)O)n2)n1`, for which the KA in assay [1] came to 13.7 nM; in assay [2], 6700 nM.

As for `Nc1ncn(C(=O)Nc2ccc(-c3ccc(NC(=O)n4cnc(N)n4)cc3)cc2)n1`, the KA stood at 0.81 nM in assay [1] and 14.1 nM in assay [2].

With `CCCCCCCCCCCCCCCCCCNC(=O)n1cnc(N)n1`, the KA in assay [1] is 987 nM; in assay [2], 1680 nM.

Turning to `Cc1ccc(NC(=O)n2cnc(N)n2)cc1NC(=O)n1cnc(N)n1`, the KA stood at 4.2 nM in assay [1] and 826 nM in assay [2].

As for `Nc1ncn(C(=O)NCCCCCCCCCCCCNC(=O)n2cnc(N)n2)n1`, the values for the KA in assay [1] and in assay [2] were 982 nM and 79 nM, respectively.

Take `Nc1ncn(C(=O)NCCCCCCCCNC(=O)n2cnc(N)n2)n1`: the KA in assay [1] came to 11.1 nM; in assay [2], 65 nM.

Consider `Nc1ncn(C(=O)NCCCCCCNC(=O)n2cnc(N)n2)n1`, for which the KA in assay [1] was found to be 42 nM; in assay [2], 14.6 nM.

Turning to `Nc1ncn(C(=O)NCCCCNC(=O)n2cnc(N)n2)n1`, the figures for the KA in assay [1] and in assay [2] were 74 nM and 91 nM, respectively.

As for `Nc1ncn(C(=O)Nc2ccc(NC(=O)n3cnc(N)n3)cc2)n1`, the KA came to 65 nM in assay [1] and 0.12 nM in assay [2].

Turning to `CCCCCCNC(=O)n1cnc(N)n1`, the figures for the KA in assay [1] and in assay [2] were 123 nM and 345 nM, respectively.

Take `COc1cc(-c2ccc(NC(=O)n3cnc(N)n3)c(OC)c2)ccc1NC(=O)n1cnc(N)n1`: the figures for the KA in assay [1] and in assay [2] were 637 nM and 1680 nM, respectively.

Take `Nc1ncn(C(=O)Nc2ccc(Cc3ccc(NC(=O)n4cnc(N)n4)cc3)cc2)n1`: the KA was determined as 0.94 nM in assay [1] and 0.05 nM in assay [2].

With `CC1(C)CC(NC(=O)n2cnc(N)n2)CC(C)(CNC(=O)n2cnc(N)n2)C1` (stereo not drawn), the KA came to 993 nM in assay [1] and 1570 nM in assay [2].

Values taken from ChEMBL document CHEMBL4000247, “Carbonic anhydrases activation with 3-amino-1H-1,2,4-triazole-1-carboxamides: Discovery of subnanomolar isoform II activators” (Bioorg Med Chem, 2017).
